Out of some 360,000 compounds screened, about 1,100 (0.31%) were called active. The list comes from a sample in which actives are over-represented; it also holds similar structures and randomly drawn compounds. A number with no mark means an inactive call.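 How the source made its calls: active means activation above the run cutoff, the mean activation of all test compounds plus 3 SD (cut at about 18% in these data); inactive means the rest.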
These compounds were tested against Muscarinic acetylcholine receptor M5 (Homo sapiens) (UniProt P08912) (assay: CHRM5 PAMs potentiating acetylcholine calcium signal – CHO-K1 cells, Fluo-8 calcium fluorescence, primary screen (AID 624038)). Details: CHO-K1 hM5, Fluo-8 calcium, ACh EC20 PAM; at 3 µM; stronger effect = higher value; 0% = ACh EC20, 100% = ACh EC100.
Chain of Muscarinic acetylcholine receptor M5 (Homo sapiens) (P08912 whole entry, looked up): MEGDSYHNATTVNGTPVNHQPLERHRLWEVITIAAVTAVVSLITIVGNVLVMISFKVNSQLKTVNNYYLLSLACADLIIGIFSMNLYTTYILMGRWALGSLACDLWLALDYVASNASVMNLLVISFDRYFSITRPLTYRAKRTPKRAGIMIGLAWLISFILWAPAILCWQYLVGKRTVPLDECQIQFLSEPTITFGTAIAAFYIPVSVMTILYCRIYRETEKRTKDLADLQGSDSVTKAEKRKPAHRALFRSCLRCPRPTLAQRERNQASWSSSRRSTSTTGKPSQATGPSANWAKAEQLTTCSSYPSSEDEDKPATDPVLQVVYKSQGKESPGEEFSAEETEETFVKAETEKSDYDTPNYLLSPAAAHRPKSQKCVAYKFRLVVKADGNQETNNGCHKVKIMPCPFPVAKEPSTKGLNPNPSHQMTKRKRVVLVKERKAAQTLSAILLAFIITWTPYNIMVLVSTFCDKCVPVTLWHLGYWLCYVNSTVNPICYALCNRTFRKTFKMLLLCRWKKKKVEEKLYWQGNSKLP
Outline: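 Probe or stimulus: acetylcholine, EC20 level; Assay system: human M5 receptor in CHO-K1 cells; Schedule: compound preincubation 140 s before EC20 acetylcholine addition; Technique: intracellular calcium via Fluo-8 fluorescence; Dosing: single-point, 3 µM nominal; Read-out basis: percent activation from peak-over-basal fluorescence ratio, scaled EC20-to-EC100 acetylcholine; Repeats: one well per compound, no replicates.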

`CCCc1ccc(C(=O)[C@@H]2[C@@H](C(C)=O)N3c4ccc(F)cc4C=C[C@@H]3[C@@]23C(=O)Nc2ccccc23)cc1` was tested, and the activation was 25.3% (active).
With `CCCc1nc(-c2cc3cc(C)ccc3[nH]c2=O)no1` the activation was 25% (active).
For `CC(C)(C)NC(=O)CN(C(=O)c1ccc(Cl)nc1)c1cccc2ccccc12`, the activation was 22.9% (active).
`Cc1cc(N/N=C\c2ccc(Br)cc2)nc(-n2nc(C)cc2C)n1` was tested, and the activation was 20.4% (active).
In the case of `CC(NC(=O)c1cc2cc(Cl)ccc2oc1=N)c1ccccc1` (stereo unspecified), the activation is reported as 35.2% (active).
`NC1=C([N+](=O)[O-])C(c2ccccc2)C2=C(CCCC2=O)O1` (stereo unspecified) was tested, and the activation was 23.6% (active).
With `CC(=O)N1CC[n+]2c(-c3ccc([N+](=O)[O-])cc3)csc21` the activation was 20% (active).
`COc1cc(OC)cc(C(=O)NCC(=O)OCC(=O)NC(C)CCc2ccccc2)c1` (stereo unspecified) was tested, and the activation was 21.1% (active).
In the case of `CCC(C(=O)NCc1ccc(OC)cc1)n1nc(C)n2c(cc3occc32)c1=O` (stereo unspecified), the activation is reported as 18.4% (active).

In order of falling activation:
1. CCOc1ccc(N(C)S(=O)(=O)c2cnc[nH]2)cc1  11.8%
2. CC(C)CN(C(=O)CSc1nncn1C)C1CCS(=O)(=O)C1 (stereo unspecified)  11.7%
3. O=c1c2cc(-c3ccccc3)sc2nc2n1N=C(c1cccs1)CS2  9.65%
4. CN1CCC(=NNC(=O)CN(c2cccc(Cl)c2)S(C)(=O)=O)CC1  7.47%
5. COC(=O)Cc1nc2c(N)nc(N)nc2[nH]c1=O  5.33%
6. Cc1ccc2[nH]c(=O)c(CN(C)S(=O)(=O)c3cccc4nonc34)cc2c1  4.24%
7. Cc1cc(C)nc(-n2nc(C)cc2NC(=O)c2ccc(F)cc2F)n1  3.36%
8. Cc1c(C(=O)NCC2CC2)sc(=O)n1Cc1cccc(F)c1  2.84%
9. COc1cc(OC)c(NC(=O)C2CCCN2C(=O)OCc2ccccc2)cc1Cl (stereo unspecified)  2.68%
10. COC(=O)c1ccc(Oc2nc(NC(C)C)nc(SC)n2)cc1  2.31%
11. CCc1nn(CCCC(=O)NCc2ccc(C)cc2)c(=O)c2cc3occc3n12  2.21%
12. COc1ccc(S(=O)(=O)N2CCN(CC(=O)N3CCNC3=O)CC2)cc1OC  2.2%
13. CN1C2CCC1CC(NC(=O)c1ccc([N+](=O)[O-])cc1)C2 (stereo unspecified)  0.81%
14. CCCCNC(=O)OC1CC2CC1[C@H]1CCCCN1C2=O (stereo partly specified)  0.25%
15. CCCNC(=O)C1(C)CCN(Cc2ccc(Cl)c(Cl)c2)C1 (stereo unspecified)  0.24%
16. CC(C)Oc1ccc(CN2CCC(n3nccc3NC(=O)c3cccnc3)CC2)cc1  0.11%
17. Cc1cc(-n2cnc(-c3cn(C)nc3C)n2)no1  -0.03%
18. Cc1ccc(C(=O)NC(C)c2ccccc2)cc1Br (stereo unspecified)  -0.29%
19. Cc1cc(C)n(-c2nnc(N3CCN(c4ccccc4)CC3)nn2)n1  -0.36%
20. O=C(NNS(=O)(=O)c1c(F)cc(F)c(Cl)c1F)C12CC3CC(CC(C3)C1)C2  -0.38%
21. COc1ccccc1-c1n[nH]nc1C1=CC(=O)CC(C)(C)C1  -0.48%
22. CC(C)(C)C1CCC(OC(=O)CCC(=O)Nc2ccccc2)CC1 (stereo unspecified)  -2.13%
23. CCCCCCCCN1C(=O)[C@H](CC(=O)NCC23CC4CC(CC(C4)C2)C3)C[C@@]2(C(=O)OC)CCCCC=C12  -2.23%
24. CC(C)(C)NC(=O)CN(C(=O)c1csnn1)c1ccccc1-c1ccccc1  -2.48%
25. CCCn1c(O)c(CN2CCCC(C)C2)c(C)c(C#N)c1=O (stereo unspecified)  -2.92%
26. CC(=O)Oc1ccc(-c2cccc(C(=O)N3CCCCC3)c2)cc1  -3.42%
27. CC(CCc1ccccc1)NC(=O)COC(=O)c1ccc(F)cc1 (stereo unspecified)  -4.05%
28. N#CC1=C(N)OC2=C(C(=O)CCC2)C1C1CC=CCC1 (stereo unspecified)  -4.35%
29. CCOc1ccc(CCNC(=O)C(CC)n2nc(C)n3c(cc4sccc43)c2=O)cc1OCC (stereo unspecified)  -4.37%
30. COC(=O)c1cccc([N+](=O)[O-])c1CS(=O)(=O)c1ccc(C)cc1  -5.08%
31. COc1cc(C2C3=C(CCCC3=O)OC3=C2C(=O)CCC3)ccc1OCC(=O)Nc1ccccc1  -5.18%
32. CC(NC(=O)C(=O)N/N=C/c1ccc(Cl)cc1)c1ccccc1 (stereo unspecified)  -5.3%
33. CC(=O)N1c2ccc(S(=O)(=O)N3CCC(C(=O)NC4CCCCC4C)CC3)cc2CC1C (stereo unspecified)  -5.55%
34. Cc1cc(C)cc(C(=O)N2CCN=C2SCc2ccc([N+](=O)[O-])cc2)c1  -5.65%
35. Cc1ccc2[nH]c(=O)c(COC(=O)c3ccccn3)cc2c1  -8.69%
36. COc1cc(C(=O)OCC(=O)NC(C)CCc2ccccc2)cc(OC)c1OC (stereo unspecified)  -10.1%
37. O=C(COC(=O)c1ccc(Cl)nc1)NCc1cccs1  -12.7%
